Active and inactive are the calls of the source. The rule behind the calls is not given here.
Key:
[1] = target: Cyclin-dependent kinase 4/cyclin D1 (Homo sapiens, UniProt P11802); assay: Inhibition of recombinant human N-terminal GST-fused CDK4 (S4 to E303 residues)/cyclin D1 (Q4 to I295 residues) expressed in baculovirus infected Sf9 insect cells using RPPTLSPIPHIPR as substrate measured in presence of [gamma-33P]ATP
Procedure, shortened: (§1)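 CDK/cyclin complexes tested in triplicate at minimum; IC50 values reported from those replicate determinations.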

CDK7/Cyclin H/MNAT1 = CDK7/Cyclin H/MNAT1 (Homo sapiens, UniProt P50613); assay: Inhibition of recombinant human N-terminal GST-His6-fused CDK7 (M1 to F346 residues)/N-terminal His-tagged cyclin H (M1 to L323 residues)/N-terminal His6-tagged MAT1 (M1 to S306 residues) expressed in baculovirus infected Sf9 insect cells using (YSPTSPS)2KK as substrate measured in presence of [gamma-33P]ATP; procedure, shortened: as §1
Sequence of CDK7/Cyclin H/MNAT1 (P51946 whole entry, the tested form may be a part): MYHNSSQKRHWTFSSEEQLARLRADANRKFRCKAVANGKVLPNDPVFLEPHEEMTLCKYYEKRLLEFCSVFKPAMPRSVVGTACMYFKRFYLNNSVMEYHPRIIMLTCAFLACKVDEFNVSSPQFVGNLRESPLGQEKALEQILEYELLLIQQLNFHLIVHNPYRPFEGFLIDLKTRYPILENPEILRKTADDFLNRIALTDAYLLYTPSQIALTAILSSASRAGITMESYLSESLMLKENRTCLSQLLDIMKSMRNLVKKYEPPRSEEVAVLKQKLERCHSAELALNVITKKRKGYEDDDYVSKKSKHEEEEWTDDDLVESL
Sequence of CDK7/Cyclin H/MNAT1 (P50613 whole entry, the tested form may be a part): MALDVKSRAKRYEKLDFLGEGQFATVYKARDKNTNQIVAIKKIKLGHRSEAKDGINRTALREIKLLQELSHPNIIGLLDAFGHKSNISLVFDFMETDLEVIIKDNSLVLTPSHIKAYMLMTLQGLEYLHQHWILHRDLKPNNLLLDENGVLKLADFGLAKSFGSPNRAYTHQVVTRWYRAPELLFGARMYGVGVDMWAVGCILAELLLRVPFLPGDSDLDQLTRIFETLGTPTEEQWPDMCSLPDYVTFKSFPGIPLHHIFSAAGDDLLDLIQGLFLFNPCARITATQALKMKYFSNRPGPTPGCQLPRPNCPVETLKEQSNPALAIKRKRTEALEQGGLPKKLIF
Sequence of CDK7/Cyclin H/MNAT1 (P51948 whole entry, further chain, the tested form may be a part): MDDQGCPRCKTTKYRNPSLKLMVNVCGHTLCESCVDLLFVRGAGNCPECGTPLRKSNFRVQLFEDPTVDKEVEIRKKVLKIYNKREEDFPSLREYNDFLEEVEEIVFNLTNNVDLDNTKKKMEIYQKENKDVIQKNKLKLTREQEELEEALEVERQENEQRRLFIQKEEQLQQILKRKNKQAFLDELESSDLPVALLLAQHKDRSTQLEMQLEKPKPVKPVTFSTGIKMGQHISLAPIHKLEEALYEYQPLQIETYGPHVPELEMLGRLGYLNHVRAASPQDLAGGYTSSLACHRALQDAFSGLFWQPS

CDK9/cyclin T1 = CDK9/cyclin T1 (Homo sapiens, UniProt P50750); assay: Inhibition of recombinant human N-terminal GST-His6-fused CDK9 (M1 to F372 residues)/N-terminal His6-tagged cyclin T1 (M1 to K726 residues) expressed in baculovirus infected Sf9 insect cells using (YSPTSPS)2KK as substrate measured in presence of [gamma-33P]ATP
Sequence of CDK9/cyclin T1 (O60563 whole entry, the tested form may be a part, canonical isoform): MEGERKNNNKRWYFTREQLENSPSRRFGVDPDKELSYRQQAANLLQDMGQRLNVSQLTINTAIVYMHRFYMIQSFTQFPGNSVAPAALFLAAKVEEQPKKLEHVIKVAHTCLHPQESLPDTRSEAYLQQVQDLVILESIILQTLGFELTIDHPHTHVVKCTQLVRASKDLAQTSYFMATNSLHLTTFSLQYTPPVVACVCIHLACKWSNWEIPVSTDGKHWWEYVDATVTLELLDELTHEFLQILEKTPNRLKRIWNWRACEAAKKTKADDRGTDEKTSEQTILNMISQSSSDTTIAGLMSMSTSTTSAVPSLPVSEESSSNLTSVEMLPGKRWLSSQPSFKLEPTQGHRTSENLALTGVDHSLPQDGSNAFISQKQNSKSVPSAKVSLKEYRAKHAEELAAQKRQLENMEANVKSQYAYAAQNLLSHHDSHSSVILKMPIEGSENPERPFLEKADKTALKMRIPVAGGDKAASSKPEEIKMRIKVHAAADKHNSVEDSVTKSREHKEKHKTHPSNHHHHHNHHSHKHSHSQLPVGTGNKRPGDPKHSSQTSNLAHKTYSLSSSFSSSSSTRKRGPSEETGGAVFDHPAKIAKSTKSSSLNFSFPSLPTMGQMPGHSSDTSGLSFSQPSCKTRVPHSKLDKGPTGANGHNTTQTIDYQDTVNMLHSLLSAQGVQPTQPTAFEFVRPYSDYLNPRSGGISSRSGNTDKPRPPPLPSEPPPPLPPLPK
Sequence of CDK9/cyclin T1 (P50750 whole entry, the tested form may be a part, canonical isoform): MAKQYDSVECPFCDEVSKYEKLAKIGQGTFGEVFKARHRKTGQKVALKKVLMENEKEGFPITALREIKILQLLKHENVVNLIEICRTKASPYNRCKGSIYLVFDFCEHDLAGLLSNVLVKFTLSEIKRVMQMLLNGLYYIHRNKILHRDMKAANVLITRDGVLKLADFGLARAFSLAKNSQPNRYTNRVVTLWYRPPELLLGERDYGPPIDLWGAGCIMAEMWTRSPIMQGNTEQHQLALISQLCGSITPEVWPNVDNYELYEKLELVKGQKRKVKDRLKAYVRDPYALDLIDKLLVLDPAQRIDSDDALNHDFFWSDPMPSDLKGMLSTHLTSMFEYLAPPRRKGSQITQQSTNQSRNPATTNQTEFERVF

[2] = target: Casein kinase I isoform delta (Homo sapiens, UniProt P48730); assay: Inhibition of CK1delta (unknown origin)
Sequence of Casein kinase I isoform delta (P48730 whole entry, canonical isoform): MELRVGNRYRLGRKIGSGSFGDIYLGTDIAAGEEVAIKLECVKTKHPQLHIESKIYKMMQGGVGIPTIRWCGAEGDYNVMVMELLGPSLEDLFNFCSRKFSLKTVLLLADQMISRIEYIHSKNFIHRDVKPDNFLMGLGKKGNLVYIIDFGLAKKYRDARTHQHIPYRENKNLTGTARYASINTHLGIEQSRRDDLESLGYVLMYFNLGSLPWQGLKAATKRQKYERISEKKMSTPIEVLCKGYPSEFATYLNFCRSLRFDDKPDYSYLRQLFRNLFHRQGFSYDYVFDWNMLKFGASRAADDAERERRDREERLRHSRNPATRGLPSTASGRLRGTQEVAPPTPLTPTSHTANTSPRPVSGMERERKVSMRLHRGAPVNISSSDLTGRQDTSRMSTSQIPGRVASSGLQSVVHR

MCF7 = assay: Antiproliferative activity against human MCF7 cells assessed as growth inhibition measured after 72 hrs by calcein AM dye-based fluorescence assay; format: functional, cell-based; conditions: MCF7, 72 h
Procedure, shortened: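 Cells exposed in triplicate to six concentrations for 72 h; calcein AM added for 1 h, live-cell fluorescence read at 485/538 nm (ex/em). GI50 taken from dose-response curves.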

[3] = system: Panel NCI-60 (60 carcinoma cell lines); assay: Antiproliferative activity against human NCI60 cells after 48 hrs by sulforhodamine B assay; format: functional
Homo sapiens [4] = species: Homo sapiens; assay: Induction of apoptosis in human Mino cells assessed as effect on BCL-xL protein expression at 1.5 to 12.5 nM after 24 hrs by immunoblotting analysis; format: functional, cell-based
Procedure, shortened: (§2)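 Lymphoma cell lines were cultured as the providers instruct and exposed to compound at several doses or for several times. Lysates were run on SDS-PAGE and blotted to nitrocellulose. Blots were blocked, incubated overnight with primary antibodies diluted in PBS with 5% milk and 0.1% Tween 20, then with peroxidase-conjugated secondaries, and detected by chemiluminescence on a CCD camera.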

[5] = target: Cyclin-dependent kinase 9 (Homo sapiens) (UniProt P50750); assay: Inhibition of CDK9 in human Mino cells assessed as decrease in phosphorylation of RNA polymerase 2 C-terminal domain at Ser 2 residue at 12.5 nM by immunoblotting analysis; format: cell-based; conditions: TDE = time-dependent effect
Sequence of Cyclin-dependent kinase 9 (Homo sapiens) (P50750 whole entry, the tested form may be a part): as the sequence (P50750 whole entry, the tested form may be a part, canonical isoform) above
Procedure, shortened: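 MINO lymphoma cells exposed to 12.5 nM for up to 24 h (time course). Lysates separated by SDS-PAGE, transferred to nitrocellulose, probed overnight with specific primary antibodies diluted in PBS with 5% milk and 0.1% Tween 20, then peroxidase-conjugated secondaries; chemiluminescence imaged with a CCD camera.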

Mus musculus [6] = assay: Ex vivo antitumor activity against patient derived VFN-M1 cells xenografted NSG mouse assessed as increase in cleaved caspase 7 expression at 10 mg/kg, iv measured after 24 hrs by immunoblotting analysis; format: functional, organism-based
Procedure, shortened: (§3)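 Female NSG mice, 8-12 weeks old, implanted s.c. with lymphoma cells. Once tumors were palpable, mice received a single tail-vein i.v. dose (5 or 10 mg/kg) of compound dissolved in PBS. Mice were euthanized 24 h later. Tumors were excised, filtered through 45 µm nylon mesh and lysed, then proteins were analysed by immunoblotting.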

Mus musculus [7] = assay: Ex vivo antitumor activity against patient derived VFN-M1 cells xenografted NSG mouse assessed as increase in cleaved caspase 9 expression at 10 mg/kg, iv measured after 24 hrs by immunoblotting analysis; format: functional, organism-based; procedure, shortened: as §3
Homo sapiens [8] = species: Homo sapiens; assay: Induction of apoptosis in human UPF1H cells assessed as induction of PARP1 cleavage at 12.5 to 100 nM after 24 hrs by immunoblot analysis; format: functional, cell-based; procedure, shortened: as §2
Maver1 = assay: Induction of apoptosis in human Maver1 cells assessed as reduction in MCL1 expression at 1.5 to 12.5 nM after 24 hrs by immunoblot analysis; format: functional, cell-based; procedure, shortened: as §2
Mus musculus [9] = assay: Ex vivo antitumor activity against human Mino cells xenografted NSG mouse decrease in phosphorylation of Rb at 780 residue at 5 to 10 mg/kg, iv measured after 24 hrs by immunoblotting analysis; format: functional, organism-based; procedure, shortened: as §3
Mus musculus [10] = assay: Ex vivo antitumor activity against human Mino cells xenografted NSG mouse decrease in phosphorylation of Rb at […] residue at 5 to 10 mg/kg, iv measured after 24 hrs by immunoblotting analysis; format: functional, organism-based; procedure, shortened: as §3
Mus musculus [11] = assay: Ex vivo antitumor activity against human UPF1H cells xenografted NSG mouse decrease in phosphorylation of Rb at 780 residue at 5 to 10 mg/kg, iv measured after 24 hrs by immunoblotting analysis; format: functional, organism-based; procedure, shortened: as §3
Homo sapiens [12] = assay: Antitumor activity against human HBL2 cells xenografted in NSG mouse assessed as inhibition of tumor growth at 10 mg/kg, iv administered daily measured every day during compound dosing by caliper method

Sequence of Cyclin-dependent kinase 4/cyclin D1 (P11802 whole entry, the tested form may be a part): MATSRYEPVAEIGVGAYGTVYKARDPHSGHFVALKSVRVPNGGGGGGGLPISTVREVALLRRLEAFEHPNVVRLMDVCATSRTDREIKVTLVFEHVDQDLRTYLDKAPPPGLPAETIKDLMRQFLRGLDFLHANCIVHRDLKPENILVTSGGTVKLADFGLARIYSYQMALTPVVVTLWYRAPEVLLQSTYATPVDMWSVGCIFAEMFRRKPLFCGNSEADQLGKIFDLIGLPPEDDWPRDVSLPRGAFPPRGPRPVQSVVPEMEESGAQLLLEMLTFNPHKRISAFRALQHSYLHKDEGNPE
Sequence of Cyclin-dependent kinase 4/cyclin D1 (P24385 whole entry, further chain, the tested form may be a part): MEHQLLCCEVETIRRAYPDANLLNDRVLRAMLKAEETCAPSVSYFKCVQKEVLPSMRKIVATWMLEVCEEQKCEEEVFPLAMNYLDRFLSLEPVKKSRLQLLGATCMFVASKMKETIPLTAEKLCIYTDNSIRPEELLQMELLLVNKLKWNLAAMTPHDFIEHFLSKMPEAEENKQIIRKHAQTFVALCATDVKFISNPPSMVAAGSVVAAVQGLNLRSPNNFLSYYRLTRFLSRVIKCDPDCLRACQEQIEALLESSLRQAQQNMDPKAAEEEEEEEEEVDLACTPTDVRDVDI

What does the source list for `CC(C)c1n[nH]c2c(NCc3ccc(-c4ccccn4)cc3)nc(SCCN)nc12`?
IC50 [1]: 603 nM; IC50 (CDK7/Cyclin H/MNAT1): 124 nM; IC50 (CDK9/cyclin T1): 25 nM; IC50 [2]: 45 nM; GI50 (MCF7): 21.6 nM; IC50 (MCF7): 16 nM; GI50 [3]: 23 nM; Activity (Homo sapiens [4]): inactive; inhibition [5]: Tde; Activity (Mus musculus [6]): Active; Activity (Mus musculus [7]): Active; Activity (Homo sapiens [8]): Active; Activity (Maver1): Active; Activity (Mus musculus [9]): Active; Activity (Mus musculus [10]): Active; Activity (Mus musculus [11]): Active; TGI (Homo sapiens [12]): Active

From ChEMBL document CHEMBL4385606, “3,5,7-Substituted Pyrazolo[4,3- d]pyrimidine Inhibitors of Cyclin-Dependent Kinases and Their Evaluation in Lymphoma Models” (J Med Chem, 2019)
